In article PMC6563393 (Molecular Imaging, 2019):
Blank lines part the entries; values can stand above or below the compound they belong to.

Columns and labels:
[1] = Ex vivo biodistribution, hPD-L1 xenografts; assay type: in vivo, NSG mice; conditions: female, NSG, mouse, hPD-L1 tumor (xenograft), iv, 740 kBq, total radioactivity
Outline: (§1)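 Female NSG mice (6–8 weeks) bearing subcutaneous CHO/hPD-L1 and parental CHO tumours received radiotracer iv in saline (from 5% DMSO/Tween 20 stock). For blocking, it was coinjected with 50 µg unmodified peptide. Mice were dissected at 10, 60 and 120 min (n = 4 per time point). Blood, tumours and tissues were weighed and gamma-counted with triplicate radioactive standards. Values are %ID/g, mean ± SEM, compared by unpaired two-tailed t test.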

hPD-L1 tumors = experiment: Ex vivo biodistribution, hPD-L1 xenografts; assay type: in vivo, NSG mice; conditions: co-injected with 50 µg blocking dose of WL12
Outline: as §1

[2] = Ex vivo biodistribution, MDAMB231 xenografts; assay type: in vivo, NSG mice; conditions: female, NSG, mouse, MDAMB231 tumor (xenograft), iv, 740 kBq, total radioactivity
Outline: (§2)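 Female NSG mice (6–8 weeks) with subcutaneous xenografts got 740 kBq radiotracer in 200 µL iv. The radiotracer was reconstituted in saline with 5% DMSO and Tween 20, then diluted in saline. Mice were killed at 120 min (MDAMB231 also 60 min, plus a group coinjected with 50 µg unmodified peptide). Blood, tumour and tissues were weighed and gamma-counted with triplicate standards. %ID/g reported as mean ± SEM.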

[3] = Ex vivo biodistribution, SUM149 xenografts; assay type: in vivo, NSG mice; conditions: female, NSG, mouse, SUM149 tumor (xenograft), iv, 740 kBq, total radioactivity
Outline: as §2

[4] = Ex vivo biodistribution, H226 xenografts; assay type: in vivo, NSG mice; conditions: female, NSG, mouse, H226 tumor (xenograft), iv, 740 kBq, total radioactivity
Outline: as §2

[5] = Ex vivo biodistribution, normal tissues; assay type: in vivo, NSG mice; conditions: at all the time points (10, 60, 120 minutes); blocking dose had minimal effect
Outline: as §1

[6] = system: hPD-L1, CHO, MDAMB231, SUM149, H226, and H1155 cells; experiment: [^18F]FPy-WL12 in vitro uptake assay; assay type: cell-based; conditions: blocking with 1 µM unmodified WL12; 1 hour at 37°C
Outline: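 Cells were lifted with non-enzymatic dissociation buffer. 1 × 10⁶ cells in PBS with 2 mM EDTA and 1% FBS were incubated with 1 µCi radiotracer for 1 h at 37°C, washed three times with cold PBS, and bound activity was gamma-counted. CHO-hPD-L1 cells were kept in F-12K/10% FBS with 2 mg/mL G418. SUM149 cells were grown in Ham's F-12/5% FBS with insulin and hydrocortisone. Runs were in triplicate, repeated three times.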

[7] = molecular target: recombinant human PD-L1(B7-H1)-His-tag protein (human) (UniProt Q9NZQ7); experiment: AlphaScreen or HTRF
[8] = molecular target: endogenous PD-L1 on MDAMB231 and H226 cells (human (endogenous in MDAMB231 and H226)) (UniProt Q9NZQ7)

Compound: CCCC[C@H]1C(=O)N(C)[C@@H](CCCC)C(=O)N[C@@H](CCCNC(=O)c2ccc(F)nc2)C(=O)N[C@H](C(=O)NCC(N)=O)CSCC(=O)N[C@@H](Cc2ccc(O)cc2)C(=O)N(C)[C@@H](C)C(=O)N[C@@H](CC(N)=O)C(=O)N2CCC[C@H]2C(=O)N[C@@H](Cc2c[nH]cn2)C(=O)N[C@@H](CC(C)C)C(=O)N2C[C@H](O)C[C@H]2C(=O)N[C@@H](Cc2c[nH]c3ccccc23)C(=O)N[C@@H](CO)C(=O)N[C@@H](Cc2cn(C)c3ccccc23)C(=O)N1C [[^18F]FPy-WL12]
tissue uptake at 1 h [1]: 7.16 ± 1.67 %ID/g | reduction in the uptake in hPD-L1 tumors by blocking dose (hPD-L1 tumors): 85% | tissue uptake at 2 h [2]: 2.15 ± 0.1 %ID/g | tissue uptake at 2 h [3]: 1.43 ± 0.11 %ID/g | tissue uptake at 2 h [4]: 2.77 ± 0.31 %ID/g | accumulation in liver and kidneys [5]: high | [^18F]FPy-WL12 uptake in cells coincubated with unmodified WL12 [6]: significantly reduced

IC50 [7]: 26.4 nM | Ki [7]: 12.3 nM
Compound: WL12, PD-L1-binding peptide (14-amino acid cyclic peptide)

tumor uptake in MDAMB231 xenografts at 120 minutes, ex vivo biodistribution [8]: 2.15 %ID/g
Compound: [^18F]FPy-WL12, radiotracer (WL12 acylated with 6-[^18F]fluoronicotinate) (peptide)

IC50 [7]: 31.7 nM | Ki [7]: 14.8 nM
Compound: ^19FPy-WL12, nonradioactive analog of the radiotracer (WL12 acylated with 6-fluoronicotinate) (peptide)
